Assays:
[1] = Inhibition of Schistosoma mansoni purine nucleoside phosphorylase
How it was run: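 Coupled spectrophotometric assay with 5 nM SmPNP (as monomer) in 50 mM potassium phosphate, pH 7.4, with 10 uM inosine and xanthine oxidase 40 milliunits/mL. Uric acid formation read at 293 nm, 25°C, in triplicate. IC50 obtained from rates at six or more inhibitor concentrations. Values are means of at least three independent experiments.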

[2] = molecular target: T1, Purine nucleoside phosphorylase (Homo sapiens, UniProt P00491); experiment: Inhibition of human purine nucleoside phosphorylase
T1 sequence (P00491 whole entry): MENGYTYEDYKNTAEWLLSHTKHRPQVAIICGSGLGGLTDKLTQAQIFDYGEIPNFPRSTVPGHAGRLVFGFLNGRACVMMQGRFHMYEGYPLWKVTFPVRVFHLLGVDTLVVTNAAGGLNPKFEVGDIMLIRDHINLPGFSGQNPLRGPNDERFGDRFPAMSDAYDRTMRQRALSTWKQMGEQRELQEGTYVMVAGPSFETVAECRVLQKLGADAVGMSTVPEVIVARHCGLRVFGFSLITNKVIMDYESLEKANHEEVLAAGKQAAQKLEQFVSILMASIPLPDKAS

[3] = Selectivity ratio of IC50 for human purine nucleoside phosphorylase to IC50 for Schistosoma mansoni purine nucleoside phosphorylase

Structure (SMILES) | IC50 [1] [nM] | IC50 [2] [nM] | Ratio IC50 [3]
Nc1nc2c(Cc3ccc(OCc4ccccc4)cc3)c[nH]c2c(=O)[nH]1 | 500 | 300 | 0.6
Nc1nc2c(ccn2[C@H]2O[C@@H](CO)[C@H](O)[C@@H]2O)c(=S)[nH]1 | 95000 | 315000 | 3.3
CC(C)c1ccc(Cc2c[nH]c3c(=O)[nH]c(N)nc23)cc1 | 150 | 270 | 1.8
Nc1nc2c(Cc3cccnc3)c[nH]c2c(=O)[nH]1 [PELDESINE] | 800 | 200 | 0.25
Nc1nc2c(Cc3ccccc3)c[nH]c2c(=O)[nH]1 | 1400 |  | 
Nc1nc2c(Cc3ccncc3)c[nH]c2c(=O)[nH]1 | 3000 | 100 | 0.033
Nc1ncnc2c1ccn2[C@H]1O[C@@H](CO)[C@H](O)[C@@H]1O | 200000 | 300000 | 1.5
O=c1nc[nH]c2c([C@H]3O[C@@H](CO)[C@H](O)[C@@H]3O)[nH]nc12 | 47000 | 300000 | 6.4
Nc1nc2c(Cc3ccccn3)c[nH]c2c(=O)[nH]1 | 7000 | 23 | 0.003
Nc1nc2c(Cc3cccc(Cl)c3)c[nH]c2c(=O)[nH]1 | 500 | 50 | 0.1

Reference: ChEMBL document CHEMBL1157547, “Structural basis for selective inhibition of purine nucleoside phosphorylase from Schistosoma mansoni: kinetic and structural studies” (Bioorg Med Chem, 2010)
